Values joined by “and” are separate entries in the source; they are usually repeats but may differ in a detail not shown here. Equal entries are not always repeated.
How the values were obtained:
Rattus norvegicus [1] = organism: Rattus norvegicus; experiment: Compound was evaluated for the effect on serum lipids in cholesterol-fed rats; format: functional
Method in brief: (§1)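 Rats fed diet with 1% cholesterol and 0.5% cholic acid, compound given in the diet at 1, 3 or 10 mg/kg per day. Read-outs were liver cholesterol (mg/g), serum cholesterol and serum triglycerides (mg/dL), each given as mean ± SEM. ED50 was derived from the dose response of liver cholesterol.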

Rattus norvegicus [2] = organism: Rattus norvegicus; experiment: Effective concentration required to effect liver cholesterol concentrations in rat; format: functional; method in brief: as §1
Rattus norvegicus [3] = organism: Rattus norvegicus; experiment: Effect of liver Cholesterol absorption in cholesterol-fed rats; format: functional; method in brief: as §1
Rattus norvegicus [4] = experiment: Compound was evaluated for the effect of serum lipids in cholesterol-fed rats Serum triglyceride at a dose of 10 mg/kg per day; format: functional; method in brief: as §1
Rattus norvegicus [5] = experiment: (§2) Effect of serum lipids in cholesterol-fed rats Serum triglyceride at a dose of 1 mg/kg per day of the compound.; format: functional; method in brief: as §1
Rattus norvegicus [6] = experiment: as §2; format: functional; method in brief: as §1; remark: listed apart in the source
Rattus norvegicus [7] = experiment: Effect of serum lipids in cholesterol-fed rats and Serum cholesterol at a dose of 1 mg/kg per day of the compound.; format: functional; method in brief: as §1
[8] = target: T1, Sterol O-acyltransferase 1 (Homo sapiens, UniProt P35610); experiment: In vitro inhibitory activity against acyl coenzyme A:cholesterol acyltransferase
T1 sequence (P35610 whole entry): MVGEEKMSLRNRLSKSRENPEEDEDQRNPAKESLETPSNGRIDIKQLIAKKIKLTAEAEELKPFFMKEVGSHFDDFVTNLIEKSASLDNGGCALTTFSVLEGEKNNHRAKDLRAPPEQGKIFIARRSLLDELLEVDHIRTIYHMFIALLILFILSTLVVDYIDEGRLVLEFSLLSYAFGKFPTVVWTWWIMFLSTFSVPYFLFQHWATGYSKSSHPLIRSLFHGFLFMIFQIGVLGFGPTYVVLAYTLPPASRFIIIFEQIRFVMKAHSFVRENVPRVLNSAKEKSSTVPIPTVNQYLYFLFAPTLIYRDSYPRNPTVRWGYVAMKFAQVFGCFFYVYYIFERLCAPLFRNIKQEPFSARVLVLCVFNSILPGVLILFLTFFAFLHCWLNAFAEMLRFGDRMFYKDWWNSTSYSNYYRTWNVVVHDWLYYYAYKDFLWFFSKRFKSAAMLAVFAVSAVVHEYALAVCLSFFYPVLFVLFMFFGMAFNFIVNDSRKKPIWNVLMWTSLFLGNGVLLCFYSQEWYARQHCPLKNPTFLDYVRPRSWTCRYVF

CCCCCCCN(Cc1ccc(CC(C)(C)C)cc1)C(=O)Nc1ccc(F)cc1F [CL-277082]
Cholesterol (Rattus norvegicus [1]): 84 mg/dL | ED50 (Rattus norvegicus [2]): 5.4 mg/kg | Liver cholesterol (Rattus norvegicus [3]): 15.6 mg/g | Triglycerides (Rattus norvegicus [4]): 77 mg/dL | Triglycerides (Rattus norvegicus [5]): 132 mg/dL | Triglycerides (Rattus norvegicus [6]): 121 mg/dL | Cholesterol (Rattus norvegicus [7]): 211 mg/dL and 357 mg/dL

CC(=O)[C@H]1CC[C@H]2[C@@H]3CCC4=CC(=O)CC[C@]4(C)[C@H]3CC[C@]12C [PROGESTERONE]
IC50 [8]: 17 µM

Reference: ChEMBL document CHEMBL1123296, “Potential antiatherosclerotic agents. 5. An acyl-CoA:cholesterol O-acyltransferase inhibitor with hypocholesterolemic activity” (J Med Chem, 1986)
